Data set [1] concerns the target T1, Corticotropin-releasing factor receptor 1 (Rattus norvegicus, UniProt P35353).
T1 sequence (P35353 whole entry): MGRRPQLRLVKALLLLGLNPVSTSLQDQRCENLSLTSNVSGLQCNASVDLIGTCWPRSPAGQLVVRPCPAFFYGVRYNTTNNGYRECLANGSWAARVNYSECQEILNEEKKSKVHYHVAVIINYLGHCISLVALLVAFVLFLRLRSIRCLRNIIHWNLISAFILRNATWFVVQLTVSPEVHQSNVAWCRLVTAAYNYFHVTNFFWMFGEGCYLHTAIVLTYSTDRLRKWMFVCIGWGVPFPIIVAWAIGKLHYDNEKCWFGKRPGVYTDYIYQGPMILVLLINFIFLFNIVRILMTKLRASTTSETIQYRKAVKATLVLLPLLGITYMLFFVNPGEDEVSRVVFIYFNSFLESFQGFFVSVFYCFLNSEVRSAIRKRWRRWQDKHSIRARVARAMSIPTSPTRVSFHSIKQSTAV
Put plainly: Inhibition of binding of 70 pM [125I]-Try0-o-Corticotropin-releasing Factor (CFR) to Corticotropin releasing hormone receptor 1 in Rat brain membrane. Type of data set: cell membranes.

A short description of data set [2]: Maximal plasma concentration in rat. Format: ADME, organism-based. The procedure, abridged:
(§1)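 Male Sprague-Dawley rats (300–350 g) had jugular cannulae placed under pentobarbital the day before dosing. Groups of n = 4 got 5 mg/kg iv bolus (DMSO/emulphor/saline 5:5:90) or 10 mg/kg po (DMSO/emulphor/water 5:5:90). Serial plasma was taken to 24 h (iv) or 8 h (po) and assayed by HPLC-UV at 300 nm. AUC was by linear trapezoid, CL = dose/AUC, Vdss = CL×MRT, and F from dose-normalised po/iv AUC.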

The nature of data set [3]: Plasma clearance in rat. Type of data set: ADME, organism-based. The procedure, abridged:
as §1

Data set [4] is filed under the species Rattus norvegicus. In words: Volume of distribution in steady state in rat. Type of data set: ADME, organism-based. To be noted: in vivo. The procedure, abridged: as §1
Data set [5] is described as follows: Oral bioavailability in rat. Format: ADME, organism-based. To be noted: in vivo, read-out: Bioavailabiility. An outline of the steps: as §1
In data set [6] the target is Corticotropin-releasing factor receptor 2 (Rattus norvegicus, UniProt P47866). Put plainly: Inhibition of binding of [125I]-Tyr0-sauvagine to Corticotropin releasing hormone receptor 2 (CRF2).
Chain of Corticotropin-releasing factor receptor 2 (P47866 whole entry): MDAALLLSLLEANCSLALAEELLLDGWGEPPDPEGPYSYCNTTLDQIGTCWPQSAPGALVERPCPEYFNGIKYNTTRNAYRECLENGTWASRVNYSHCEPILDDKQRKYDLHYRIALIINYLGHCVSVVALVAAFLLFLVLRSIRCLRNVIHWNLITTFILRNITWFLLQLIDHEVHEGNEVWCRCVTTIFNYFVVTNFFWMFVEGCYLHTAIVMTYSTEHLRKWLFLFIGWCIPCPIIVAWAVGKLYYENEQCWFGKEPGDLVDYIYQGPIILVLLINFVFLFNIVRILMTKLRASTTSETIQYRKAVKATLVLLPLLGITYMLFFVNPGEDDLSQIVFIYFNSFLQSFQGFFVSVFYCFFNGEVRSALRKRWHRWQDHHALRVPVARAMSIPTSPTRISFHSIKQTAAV
The species entered for data set [7] is Rattus norvegicus. In words: Half life in rat. As to conditions: in vivo. Type of data set: ADME, organism-based. An outline of the steps: as §1

On to `CCCCN(CC)c1nc(C)nc2c1c(C)cn2-c1c(C)cc(C)cc1C` [CP-154526], for which the IC50 in data set [1] was determined as 5.5 nM. The concentration in data set [2] peaked (Cmax) at 367 ng/mL. The same molecule returned a clearance in data set [3] of 82 mL/min/kg. This molecule returned a Vdss in the data set filed under Rattus norvegicus [4] of 6.7 L/kg. In data set [5], the bioavailability came out at 37%. The Ki in data set [6] was greater than 10000 nM. For the same molecule, the T1/2 in the data set filed under Rattus norvegicus [7] came out at 1.5 h.

As usually defined, the IC50 is the concentration at which inhibition is half-maximal. High values mean weaker potency, low ones greater potency. Usually Cmax stands for the highest concentration seen after dosing. For orientation: clearance means the rate of elimination divided by the concentration. Lower therefore signals inefficient removal. By Vdss is commonly meant the apparent volume that relates the amount in the body to the concentration in plasma or blood. High values mean wide distribution into tissue, low ones little distribution into tissue. The Ki is the dissociation constant of the complex between target and ligand, obtained from inhibition or displacement. Low values mean tighter binding, high ones weaker binding.
